Source: PubChem BioAssay
RGS4 block: inhibitors of human RGS4 | B-score at 10 µM | AID 463165 | HEK293 M3R/RGS4 inducible, Fluo-4 calcium flux; hits give high values; triggered by carbachol at its EC20 | 310,000 tested, 0.45% active | P49798;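 active = B-score, a plate-corrected calcium signal, over three deviations above library mean, with baseline fluorescence within five deviations of library mean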;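 also: RGS4 expression induced by doxycycline in cells with stable M3 receptor; B-score is computed from the integrated fluorescence ratio over baseline after carbachol; higher B-score means a larger calcium signal and so more RGS4 inhibition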
Target sequence (P49798 whole entry, looked up): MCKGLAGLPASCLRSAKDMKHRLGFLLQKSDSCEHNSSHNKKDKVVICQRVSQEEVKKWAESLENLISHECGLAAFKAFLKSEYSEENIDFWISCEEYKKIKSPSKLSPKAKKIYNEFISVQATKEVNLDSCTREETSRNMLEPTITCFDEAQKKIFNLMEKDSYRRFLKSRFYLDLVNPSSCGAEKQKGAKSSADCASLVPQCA
MrgX1 agonist: human MrgX1 receptor agonism, primary screen; AID 588627; B-score at 10 µM; MrgX1-HEK293 cells, Fluo-4 calcium fluorescence, agonist mode; hits give high values; 310,000 tested, 0.44% active;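 active = calcium response B-score plate-corrected fluorescence ratio at least 3 library SD, with starting fluorescence B-score inside 5 SD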
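Material: HEK293 cells stably expressing human MrgX1 receptor | Quantity: 15,000 cells per well | Times: Cells plated overnight, dye loaded 0.5 h 37 °C, 0.5 h room temperature | Measured by: Kinetic Fluo-4 NW fluorescence of intracellular calcium | Control set: Positive and negative controls per plate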
RGS4 act: RGS4 potentiation or activation. HEK293 M3R/inducible RGS4, carbachol calcium flux Fluo4; hits give low values. B-score at 10 µM. 310,000 tested, 0.92% active;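 active = B-score of the integrated calcium signal more than 4 SD below the library mean, with starting fluorescence not abnormally high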;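 also: negative B-score means reduced calcium response which marks RGS4 activation or potentiation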
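Assay system: Inducible-RGS4 HEK293 cells carrying M3 receptor | Schedule: Compound preincubation 20 min at room temperature before agonist | Signal: Kinetic calcium fluorescence imaging with Fluo4-AM dye, 2 µM | Read-out basis: B score from integrated fluorescence ratio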
MrgX1 antag: blocks BAM8-22 activation of human MrgX1 receptor | B-score at 10 µM | 310,000 tested, 1.3% active | Q96LB2 | MRGX1-HEK293 calcium flux, Fluo-4, BAM8-22 antagonism; hits give low values | AID 588676;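 active = calcium-response B-score plate-corrected more than 3 library SD below zero, starting fluorescence within 5 deviations, no agonist response on first addition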;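 also: peak minus trough fluorescence over baseline after final BAM8-22 challenge near maximal dose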
MrgX1 PAM: allosterically activates human MrgX1 receptor signaling | Q96LB2 | MrgX1-HEK293, Fluo-4 calcium flux, FDSS; hits give high values | B-score at 10 µM | 310,000 tested, 0.63% active | AID 588675;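 active = plate-corrected calcium response at least 3 library SD above typical, normal starting fluorescence, not activating the receptor alone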;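 also: compound read alongside a low EC10 to EC30 dose of BAM8-22 agonist; peak minus trough fluorescence over baseline measured at the second addition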
RGS4 act valid: confirmation of RGS4 activators; shares compounds with RGS4 act; HEK293 M3R/RGS4 inducible, carbachol calcium flux Fluo4; inhibition, % at 10 µM; 1,100 tested, 89% active; AID 602282;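 active = inhibition above 3 SD of the buffer control wells, cut at about 41% in these data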;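 also: signal is the integrated peak-minus-minimum Fluo4 fluorescence over baseline ratio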
M3R Ca counter: activity in cells without induced RGS4 expression. shares compounds with RGS4 act. HEK293 M3R non-induced RGS4, Fluo4 calcium flux; after carbachol challenge at its EC90. inhibition, % at 10 µM. 1,100 tested, 82% active;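 active = inhibition exceeding 3 SD of buffer-only control wells, cut at about 26% in these data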;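 also: percent drop in integrated peak-minus-baseline over baseline Fluo4 ratio after carbachol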
Of the large screens only hits and unclear results are named; the others gave an inactive call (follow-up assays come after a bar, where shown). Sampled rows, rich in hits. Any-hit rate of the full collection: about 3.5%.

COc1ccc(C(=O)Nc2cccc(-c3nnc(-c4ccco4)o3)c2)cc1	RGS4 act -9.6 | RGS4 act valid 87.5 | M3R Ca counter 48.3
Oc1ccc(/C=N/n2c(COc3ccccc3)n[nH]c2=S)c(O)c1	none
CC(C)(C)c1[nH]nc2c1C(Cc1ccccc1)C(C#N)=C(N)O2 (configuration not stated)	RGS4 act -9.3, MrgX1 antag -5.1 | RGS4 act valid 92 | M3R Ca counter 84
CSc1nc(NCCCO)c2c3c(sc2n1)CN(C)CC3	RGS4 act -7.8 | RGS4 act valid inactive | M3R Ca counter inactive
O=C(c1cccs1)N1CCCC(c2nc3c(nnn3Cc3c(Cl)cccc3Cl)c(=O)[nH]2)C1 (configuration not stated)	RGS4 act -8.3 | RGS4 act valid 52 | M3R Ca counter 84
Cc1cc2c3c([nH]c2cc1S(=O)(=O)NCc1ccc(CN2CCCCCC2)o1)CCCC3=O	RGS4 act -8.6 | RGS4 act valid 75 | M3R Ca counter 46
Cc1nc2ccccc2c2oc(C(=O)NCC3COc4ccccc4O3)cc12 (configuration not stated)	RGS4 act -11 | RGS4 act valid 82 | M3R Ca counter 42
O=C(NCc1ccccc1F)C1CCN(S(=O)(=O)c2ccccc2)CC1	none
COc1ccc(S(=O)(=O)N2CCN(Cc3ccc4c(c3)OCO4)CC2)cc1	RGS4 act -10.6 | RGS4 act valid 61.5 | M3R Ca counter 83.8
Nc1cc(=O)nc(SCC(=O)N2CCN(c3ccccc3)CC2)n1-c1ccc(F)cc1	none
Cn1c(SCCN2CCCC2)nnc1C1CCN(S(=O)(=O)c2ccc(F)cc2)CC1	RGS4 act -7.8 | RGS4 act valid 50 | M3R Ca counter inactive
Cc1nc(C)c(-c2nnc(-c3ccccc3Cl)o2)cc1C(=O)NN	none
CCCCn1c2ccccc2c2nnc(SCCN3CCCCC3)nc21	RGS4 act -8.5 (no result: MrgX1 agonist, MrgX1 antag, MrgX1 PAM) | RGS4 act valid 92 | M3R Ca counter 78
Cc1ccc(/C=C/C(=O)c2ccccc2)cc1	none
Cc1cccc(OCC(=O)N2CCN(c3nnc(-c4ccccc4)c4ccccc34)CC2)c1	RGS4 act -8 | RGS4 act valid 78 | M3R Ca counter 30
COc1ccc(CCC(C)N2CCC(Oc3ccc(C(=O)N4CCCC4)cc3)CC2)cc1 (configuration not stated)	RGS4 act -7.6 | RGS4 act valid 84 | M3R Ca counter 44
O=C(NCCCNC(=O)c1ccc(Cl)cc1Cl)c1cnccn1	none
Cc1cc(F)ccc1Oc1cc(NN2CCCCC2)c([N+](=O)[O-])cc1[N+](=O)[O-]	none
COC(=O)c1cc2ccsc2n1Cc1cc(=O)n2ccccc2n1	RGS4 act -10 | RGS4 act valid 90 | M3R Ca counter 63
CN(CCc1ccccn1)C(=O)CC1C(=O)NCCN1Cc1cccc(F)c1 (configuration not stated)	none
CC(=O)c1cccc(OCC(=O)N2CCN(c3ccc(C(F)(F)F)cn3)CC2)c1	RGS4 act -12 | RGS4 act valid inactive | M3R Ca counter inactive
COc1ccc(OC)c(/C=N/NC(=O)CCN2CCN(C(c3ccccc3)c3ccccc3)CC2)c1	RGS4 act -10.8 | RGS4 act valid 92.5 | M3R Ca counter 93.8
CCN(CC)CCC(O)(c1ccccc1)C1CCCCC1 (configuration not stated)	RGS4 act -9.3 | RGS4 act valid 92 | M3R Ca counter 92
Cc1ccc(S(=O)(=O)N2[C@@H](c3ccccc3)C(C(=O)O)=CC[C@H]2c2cccc(C)c2)cc1	none (no result: RGS4 block, RGS4 act)
O=C(CSc1ccc(-c2cccs2)nn1)NCCc1ccccc1	none
CCCNC(=O)c1ccccc1NC(=O)c1ccc2c(c1)NC(=O)C(C)S2 (configuration not stated)	RGS4 act -7.8 | RGS4 act valid 72 | M3R Ca counter 29
O=S(=O)(Nc1ccc(N2CCCCC2)cc1)c1cccs1	none
O=C(Nc1ccc2oc(-c3cccc4ccccc34)nc2c1)c1ncn[nH]1	none
OC(CNCc1ccc(Cl)cc1)(c1ccccc1)c1ccc(F)cc1 (configuration not stated)	RGS4 act -9.4 | RGS4 act valid 94 | M3R Ca counter 86
